Source: ChEMBL document CHEMBL1127451, “Benzoselenazolinone derivatives designed to be glutathione peroxidase mimetics feature inhibition of cyclooxygenase/5-lipoxygenase pathways and anti-inflammatory activity” (1994)

Tests used:
Type in all cases: functional
[1] = test system: Rattus norvegicus; experiment: Tested for acute anti-inflammatory activity of the antirat serum-induced edema in rats at dose of 0.1 mg/kg at time interval- 2 hr
In short: (§1)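 Oral dosing of fasted Wistar rats (200–240 g, six per group) with drug in 0.5 mL 2% gelatin; 1 h later 0.1 mL rabbit antirat serum given by subplantar injection into hind paw.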

[2] = test system: Rattus norvegicus; experiment: Tested for acute anti-inflammatory activity of carrageenan-induced foot edema in rats at dose of 0.1 mg/kg at time interval- 0.5 hr
In short: (§2)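 Fasted male-unspecified Wistar rats (200–240 g), groups of six, dosed orally with drug in 0.5 mL 2% gelatin; 1 h later 0.1 mL carrageenan (2% in […]) injected subplantar into hind paw. Paw volume by water plethysmometer at 0, 0.5, 1, 2, 3, 4 h; mean swelling versus vehicle-treated group expressed as percent inhibition.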

[3] = test system: Rattus norvegicus; experiment: Tested for acute anti-inflammatory activity of carrageenan-induced foot edema in rats at dose of 0.1 mg/kg at time interval- 1 hr; in short: as §2
[4] = test system: Rattus norvegicus; experiment: Tested for acute anti-inflammatory activity of carrageenan-induced foot edema in rats at dose of 0.1 mg/kg at time interval- 2 hr; in short: as §2
[5] = test system: Rattus norvegicus; experiment: Tested for acute anti-inflammatory activity of carrageenan-induced foot edema in rats at dose of 0.1 mg/kg at time interval- 3h; in short: as §2
[6] = test system: Rattus norvegicus; experiment: Tested for acute anti-inflammatory activity of carrageenan-induced foot edema in rats at dose of 0.1 mg/kg at time interval- 4 hr; in short: as §2
[7] = test system: Rattus norvegicus; experiment: Tested for acute anti-inflammatory activity of carrageenan-induced foot edema in rats at dose of 10 mg/kg at time interval- 0.5 hr; in short: as §2
[8] = test system: Rattus norvegicus; experiment: Tested for acute anti-inflammatory activity of carrageenan-induced foot edema in rats at dose of 10 mg/kg at time interval- 1 hr; in short: as §2
[9] = test system: Rattus norvegicus; experiment: Tested for acute anti-inflammatory activity of carrageenan-induced foot edema in rats at dose of 10 mg/kg at time interval- 2 hr; in short: as §2
[10] = test system: Rattus norvegicus; experiment: Tested for acute anti-inflammatory activity of carrageenan-induced foot edema in rats at dose of 10 mg/kg at time interval- 3h; in short: as §2
[11] = test system: Rattus norvegicus; experiment: Tested for acute anti-inflammatory activity of carrageenan-induced foot edema in rats at dose of 10 mg/kg at time interval- 4 hr; in short: as §2
[12] = test system: Rattus norvegicus; experiment: Tested for acute anti-inflammatory activity of carrageenan-induced foot edema in rats at dose of 1 mg/kg at time interval- 0.5 hr; in short: as §2
[13] = test system: Rattus norvegicus; experiment: Tested for acute anti-inflammatory activity of carrageenan-induced foot edema in rats at dose of 1 mg/kg at time interval- 1 hr; in short: as §2
[14] = test system: Rattus norvegicus; experiment: Tested for acute anti-inflammatory activity of carrageenan-induced foot edema in rats at dose of 1 mg/kg at time interval- 2 hr; in short: as §2
[15] = test system: Rattus norvegicus; experiment: Tested for acute anti-inflammatory activity of carrageenan-induced foot edema in rats at dose of 1 mg/kg at time interval- 3h; in short: as §2
[16] = test system: Rattus norvegicus; experiment: Tested for acute anti-inflammatory activity of carrageenan-induced foot edema in rats at dose of 1 mg/kg at time interval- 4 hr; in short: as §2
[17] = test system: Rattus norvegicus; experiment: Tested for acute anti-inflammatory activity of the antirat serum-induced edema at dose of 1 mg/kg at time interval- 3h; in short: as §1
[18] = test system: Rattus norvegicus; experiment: Tested for acute anti-inflammatory activity of the antirat serum-induced edema in rats at dose of 0.1 mg/kg at time interval- 0.5 hr; in short: as §1
[19] = test system: Rattus norvegicus; experiment: Tested for acute anti-inflammatory activity of the antirat serum-induced edema in rats at dose of 0.1 mg/kg at time interval- 3h; in short: as §1
[20] = test system: Rattus norvegicus; experiment: Tested for acute anti-inflammatory activity of the antirat serum-induced edema in rats at dose of 0.1 mg/kg at time interval- 4 hr; in short: as §1
[21] = test system: Rattus norvegicus; experiment: Tested for acute anti-inflammatory activity of the antirat serum-induced edema in rats at dose of 10 mg/kg at time interval- 0.5 hr; in short: as §1
[22] = test system: Rattus norvegicus; experiment: Tested for acute anti-inflammatory activity of the antirat serum-induced edema in rats at dose of 10 mg/kg at time interval- 1 hr; in short: as §1
[23] = test system: Rattus norvegicus; experiment: Tested for acute anti-inflammatory activity of the antirat serum-induced edema in rats at dose of 10 mg/kg at time interval- 3h; in short: as §1
[24] = test system: Rattus norvegicus; experiment: Tested for acute anti-inflammatory activity of the antirat serum-induced edema in rats at dose of 10 mg/kg at time interval- 4 hr; in short: as §1
[25] = test system: Rattus norvegicus; experiment: Tested for acute anti-inflammatory activity of the antirat serum-induced edema in rats at dose of 1 mg/kg at time interval- 0.5 hr; in short: as §1
[26] = test system: Rattus norvegicus; experiment: Tested for acute anti-inflammatory activity of the antirat serum-induced edema in rats at dose of 1 mg/kg at time interval- 1 hr; in short: as §1
[27] = test system: Rattus norvegicus; experiment: Tested for acute anti-inflammatory activity of the antirat serum-induced edema in rats at dose of 1 mg/kg at time interval- 2 hr; in short: as §1
[28] = test system: Rattus norvegicus; experiment: Tested for acute anti-inflammatory activity of the antirat serum-induced edema in rats at dose of 1 mg/kg at time interval- 4 hr; in short: as §1
[29] = test system: Rattus norvegicus; experiment: Tested for acute anti-inflammatory activity of the antirat serum-induced edema in rats at dose of 0.1 mg/kg at time interval- 1 hr; in short: as §1
[30] = test system: Rattus norvegicus; experiment: Tested for acute anti-inflammatory activity of the antirat serum-induced edema in rats at dose of 10 mg/kg at time interval- 2 hr; in short: as §1

COc1ccc2c(c1)c(CC(=O)O)c(C)n2C(=O)c1ccc(Cl)cc1 [INDOMETHACIN]
inhibition in vivo at 0.1 mg/kg [1]: 4.4%
inhibition in vivo at 0.1 mg/kg [2]: -124%
inhibition in vivo at 0.1 mg/kg [3]: 11.3%
inhibition in vivo at 0.1 mg/kg [4]: 1.7%
inhibition in vivo at 0.1 mg/kg [5]: 4%
inhibition in vivo at 0.1 mg/kg [6]: -1.7%
inhibition in vivo at 10 mg/kg [7]: -57.1%
inhibition in vivo at 10 mg/kg [8]: 26.2%
inhibition in vivo at 10 mg/kg [9]: 55.5%
inhibition in vivo at 10 mg/kg [10]: 68.7%
inhibition in vivo at 10 mg/kg [11]: 65.2%
inhibition in vivo at 1 mg/kg [12]: -22.2%
inhibition in vivo at 1 mg/kg [13]: 41.8%
inhibition in vivo at 1 mg/kg [14]: 40.2%
inhibition in vivo at 1 mg/kg [15]: 40%
inhibition in vivo at 1 mg/kg [16]: 29.5%
inhibition in vivo at 1 mg/kg [17]: 1.6%
inhibition in vivo at 0.1 mg/kg [18]: -28.3%
inhibition in vivo at 0.1 mg/kg [19]: 4.4%
inhibition in vivo at 0.1 mg/kg [20]: 16.9%
inhibition in vivo at 10 mg/kg [21]: -21.2%
inhibition in vivo at 10 mg/kg [22]: -1.5%
inhibition in vivo at 10 mg/kg [23]: 25.5%
inhibition in vivo at 10 mg/kg [24]: 24.5%
inhibition in vivo at 1 mg/kg [25]: -8.1%
inhibition in vivo at 1 mg/kg [26]: -3%
inhibition in vivo at 1 mg/kg [27]: 10%
inhibition in vivo at 1 mg/kg [28]: 7.5%
inhibition in vivo at 0.1 mg/kg [29]: -7.9%
inhibition in vivo at 10 mg/kg [30]: 22.5%
